Experimental data taken from ChEMBL document CHEMBL4431364, “Discovery and synthetic optimization of a novel scaffold for hydrophobic tunnel-targeted autotaxin inhibition” (Bioorg Med Chem, 2016).
Active and inactive are the calls of the source. The rule behind the calls is not given here.

What was measured:
[1] = molecular target: T1, Autotaxin (Homo sapiens, UniProt Q13822); assay: Inhibition of C-terminal FLAG tagged human recombinant ATX expressed in insect sf9 cells using FS-3 as substrate measured every 2 mins for 60 mins by FRET assay
Summary of the method: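 Dose response over 0.03 to 30 μM compound, 10 nM human FLAG-fusion ATX, 1 μM FS-3 in pH 8.0 Tris/BSA assay buffer. Fluorescence at 485/520 nm every 2 min for 60 min at 37 °C, normalized to no-ATX and no-compound controls. IC50 by non-linear regression. Triplicate.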

[2] = molecular target: T1, Autotaxin; assay: Inhibition of C-terminal FLAG tagged human recombinant ATX expressed in insect sf9 cells at 10 uM using FS-3 as substrate measured every 2 mins for 60 mins by FRET assay
Summary of the method: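 10 μM compound with 10 nM human FLAG-fusion ATX in pH 8.0 Tris buffer (30 μM BSA, 1 mM CaCl2, 1 mM MgCl2, 5 mM KCl, 140 mM NaCl) and 1 μM FS-3. Fluorescence at ex 485/em 520 nm read every 2 min for 60 min at 37 °C. Normalized to no-ATX (0%) and ATX without compound (100%). Triplicate.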

[3] = molecular target: T1, Autotaxin; assay: Inhibition of C-terminal FLAG tagged human recombinant ATX expressed in insect sf9 cells at 10 uM using pNP-TMP as substrate measured every 2 mins for 60 mins by absorbance
[4] = molecular target: T1, Autotaxin; assay: Inhibition of C-terminal FLAG tagged human recombinant ATX expressed in insect sf9 cells using pNP-TMP as substrate measured every 2 mins for 60 mins by absorbance
Summary of the method: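 Dose response 0.03 to 30 μM compound against 10 nM human FLAG-fusion ATX with 1 mM pNP-TMP in pH 8.0 Tris/BSA buffer. A405 every 2 min for 60 min at 37 °C, normalized to no-enzyme and uninhibited controls. IC50 by non-linear regression. Triplicate.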

[5] = molecular target: T2, Glycerophosphocholine cholinephosphodiesterase ENPP6 (Homo sapiens) (UniProt Q6UWR7); assay: Inhibition of C-terminal FLAG tagged human recombinant NPP6 expressed in insect sf9 cells assessed as remaining enzyme activity response at 10 uM using pNPPC as substrate measured every 2 mins for 1 hr by […]
T2 sequence (whole entry): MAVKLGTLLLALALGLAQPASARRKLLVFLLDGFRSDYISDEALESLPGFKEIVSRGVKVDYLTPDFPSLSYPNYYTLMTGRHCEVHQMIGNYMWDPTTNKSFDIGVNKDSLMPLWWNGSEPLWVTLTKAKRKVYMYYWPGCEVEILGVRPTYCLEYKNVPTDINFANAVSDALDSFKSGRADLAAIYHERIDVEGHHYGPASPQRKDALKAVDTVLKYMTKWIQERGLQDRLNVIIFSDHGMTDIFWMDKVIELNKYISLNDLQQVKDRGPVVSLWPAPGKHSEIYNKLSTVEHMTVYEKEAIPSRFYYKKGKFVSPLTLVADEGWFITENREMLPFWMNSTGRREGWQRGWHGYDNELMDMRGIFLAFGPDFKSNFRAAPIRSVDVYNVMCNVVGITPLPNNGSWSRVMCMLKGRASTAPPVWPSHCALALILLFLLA
Summary of the method: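 Final 10 nM human FLAG-fusion NPP6, 10 μM compound, 10 μM pNPPC in 500 mM NaCl, 100 mM Tris-HCl, 0.05% Triton X-100, pH 9. A405 at 37 °C every 2 min for 1 h. Background absorbance subtracted. Mean percent response relative to enzyme-only control (no-enzyme = 0%). Triplicate.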

[6] = molecular target: T3, Ectonucleotide pyrophosphatase/phosphodiesterase family member 7 (Homo sapiens) (UniProt Q6UWV6); assay: Inhibition of C-terminal FLAG tagged human recombinant NPP7 expressed in insect sf9 cells assessed as remaining enzyme activity response at 10 uM using pNPPC as substrate measured every 2 mins for 1 hr by […]
T3 sequence (whole entry): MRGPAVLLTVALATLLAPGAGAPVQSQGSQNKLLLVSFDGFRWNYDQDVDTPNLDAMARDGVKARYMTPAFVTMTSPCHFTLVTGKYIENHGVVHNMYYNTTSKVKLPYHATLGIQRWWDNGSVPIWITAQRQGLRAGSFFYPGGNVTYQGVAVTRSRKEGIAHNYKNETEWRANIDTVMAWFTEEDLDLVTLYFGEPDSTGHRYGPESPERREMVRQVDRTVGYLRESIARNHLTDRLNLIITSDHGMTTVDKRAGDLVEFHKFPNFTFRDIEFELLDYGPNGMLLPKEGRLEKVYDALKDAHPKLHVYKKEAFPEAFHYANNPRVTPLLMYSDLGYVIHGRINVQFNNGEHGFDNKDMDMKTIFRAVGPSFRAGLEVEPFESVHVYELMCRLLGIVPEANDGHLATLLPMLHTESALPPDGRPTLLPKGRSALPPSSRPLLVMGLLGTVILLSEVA
Summary of the method: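 Human FLAG-fusion NPP7 (10 nM final) with 10 μM compound and 10 μM pNPPC in 50 mM Tris-HCl, 150 mM NaCl, 10 mM taurocholate, pH 8. Absorbance at 405 nm, 37 °C, every 2 min for an hour. Background subtracted. Mean percent of enzyme-only response (no-enzyme = 0%). Triplicate.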

[7] = molecular target: Lysophosphatidic acid receptor 4 (Homo sapiens) (UniProt Q99677); assay: Agonist activity at LPA receptor 4 (unknown origin) assessed as calcium mobilization after 30 mins by fluorescence analysis; format: functional
[8] = molecular target: Lysophosphatidic acid receptor 1 (Homo sapiens) (UniProt Q92633); assay: Agonist activity at LPA receptor 1 (unknown origin) assessed as calcium mobilization after 30 mins by fluorescence analysis; format: functional
[9] = molecular target: Lysophosphatidic acid receptor 2 (Mus musculus) (UniProt Q9JL06); assay: Agonist activity at LPA receptor 2 in double knockout MEF assessed as calcium mobilization after 30 mins by fluorescence analysis; format: functional, cell-based
[10] = molecular target: T4, Lysophosphatidic acid receptor 3 (Homo sapiens) (UniProt Q9UBY5); assay: Agonist activity at LPA receptor 3 (unknown origin) assessed as calcium mobilization after 30 mins by fluorescence analysis; format: functional
T4 sequence (whole entry): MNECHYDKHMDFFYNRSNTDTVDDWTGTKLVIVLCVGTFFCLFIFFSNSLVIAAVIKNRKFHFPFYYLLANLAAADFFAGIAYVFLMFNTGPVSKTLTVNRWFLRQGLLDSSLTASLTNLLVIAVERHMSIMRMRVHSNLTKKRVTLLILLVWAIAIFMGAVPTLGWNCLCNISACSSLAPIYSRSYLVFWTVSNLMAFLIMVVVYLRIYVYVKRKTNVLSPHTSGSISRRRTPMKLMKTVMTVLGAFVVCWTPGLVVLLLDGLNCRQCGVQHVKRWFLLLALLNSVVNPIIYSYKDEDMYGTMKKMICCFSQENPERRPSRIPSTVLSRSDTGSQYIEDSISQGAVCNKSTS

[11] = molecular target: Lysophosphatidic acid receptor 5 (Homo sapiens) (UniProt Q9H1C0); assay: Agonist activity at LPA receptor 5 (unknown origin) assessed as calcium mobilization after 30 mins by fluorescence analysis; format: functional
[12] = molecular target: Lysophosphatidic acid receptor 1 (Homo sapiens) (UniProt Q92633); assay: Antagonist activity at LPA receptor 1 (unknown origin) assessed as inhibition of LPA induced calcium mobilization at 0.01 to 10 uM after 30 mins by fluorescence analysis; format: functional
[13] = molecular target: Lysophosphatidic acid receptor 2 (Mus musculus) (UniProt Q9JL06); assay: Antagonist activity at LPA receptor 2 in double knockout MEF assessed as inhibition of LPA induced calcium mobilization at 0.01 to 10 uM after 30 mins by fluorescence analysis; format: functional, cell-based
[14] = molecular target: T4, Lysophosphatidic acid receptor 3 (Homo sapiens); assay: Antagonist activity at LPA receptor 3 (unknown origin) assessed as inhibition of LPA induced calcium mobilization at 0.01 to 10 uM after 30 mins by fluorescence analysis; format: functional
[15] = molecular target: Lysophosphatidic acid receptor 4 (Homo sapiens) (UniProt Q99677); assay: Antagonist activity at LPA receptor 4 (unknown origin) assessed as inhibition of LPA induced calcium mobilization at 0.01 to 10 uM after 30 mins by fluorescence analysis; format: functional
[16] = molecular target: Lysophosphatidic acid receptor 5 (Homo sapiens) (UniProt Q9H1C0); assay: Antagonist activity at LPA receptor 5 (unknown origin) assessed as inhibition of LPA induced calcium mobilization at 0.01 to 10 uM after 30 mins by fluorescence analysis; format: functional
[17] = molecular target: Lysophosphatidic acid receptor 2 (Mus musculus) (UniProt Q9JL06); assay: Potentiation of LPA induced activity at LPA receptor 2 in double knockout MEF assessed as calcium mobilization at 0.01 to 10 uM after 30 mins in presence of BSA by Fura-2AM based fluorescence analysis; format: functional, cell-based
[18] = molecular target: T1, Autotaxin; assay: Potency index, ratio of IC50 for GRI392104 to IC50 for test compound for inhibition of C-terminal FLAG tagged human recombinant ATX expressed in insect sf9 cells using FS-3 as substrate measured every 2 mins for 60 mins by FRET assay

Lysophosphatidic acid receptor 2 (Mus musculus), sequence (Q9JL06 whole entry): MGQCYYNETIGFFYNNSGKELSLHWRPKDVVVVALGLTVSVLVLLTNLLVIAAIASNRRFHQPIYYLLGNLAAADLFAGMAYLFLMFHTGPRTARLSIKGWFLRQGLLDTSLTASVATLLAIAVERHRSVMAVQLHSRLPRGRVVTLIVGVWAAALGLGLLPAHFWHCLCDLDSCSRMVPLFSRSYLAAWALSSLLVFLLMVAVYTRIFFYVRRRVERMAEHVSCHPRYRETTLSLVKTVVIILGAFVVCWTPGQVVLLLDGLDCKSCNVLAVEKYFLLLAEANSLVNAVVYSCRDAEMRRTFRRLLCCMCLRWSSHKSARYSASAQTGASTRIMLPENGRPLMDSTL
Lysophosphatidic acid receptor 1 (Homo sapiens), sequence (Q92633 whole entry): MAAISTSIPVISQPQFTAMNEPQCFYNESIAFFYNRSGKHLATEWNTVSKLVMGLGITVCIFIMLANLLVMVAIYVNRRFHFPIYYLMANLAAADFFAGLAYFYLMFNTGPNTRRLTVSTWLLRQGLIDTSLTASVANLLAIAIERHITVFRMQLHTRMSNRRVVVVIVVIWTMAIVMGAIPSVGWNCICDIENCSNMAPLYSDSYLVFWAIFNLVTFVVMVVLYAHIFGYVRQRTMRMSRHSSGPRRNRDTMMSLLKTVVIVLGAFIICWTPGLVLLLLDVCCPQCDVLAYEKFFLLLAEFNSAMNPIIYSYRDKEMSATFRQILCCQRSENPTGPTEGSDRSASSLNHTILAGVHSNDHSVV
Lysophosphatidic acid receptor 5 (Homo sapiens), sequence (Q9H1C0 whole entry): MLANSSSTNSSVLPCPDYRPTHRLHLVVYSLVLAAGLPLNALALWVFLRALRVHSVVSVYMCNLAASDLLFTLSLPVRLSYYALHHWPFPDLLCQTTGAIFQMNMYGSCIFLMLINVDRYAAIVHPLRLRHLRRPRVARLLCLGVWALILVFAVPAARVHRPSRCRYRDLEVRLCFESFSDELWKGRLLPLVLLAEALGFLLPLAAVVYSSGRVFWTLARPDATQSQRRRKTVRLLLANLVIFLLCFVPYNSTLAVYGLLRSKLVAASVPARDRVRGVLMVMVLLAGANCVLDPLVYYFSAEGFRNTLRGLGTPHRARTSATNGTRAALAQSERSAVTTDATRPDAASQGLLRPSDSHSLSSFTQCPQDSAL
Lysophosphatidic acid receptor 4 (Homo sapiens), sequence (Q99677 whole entry): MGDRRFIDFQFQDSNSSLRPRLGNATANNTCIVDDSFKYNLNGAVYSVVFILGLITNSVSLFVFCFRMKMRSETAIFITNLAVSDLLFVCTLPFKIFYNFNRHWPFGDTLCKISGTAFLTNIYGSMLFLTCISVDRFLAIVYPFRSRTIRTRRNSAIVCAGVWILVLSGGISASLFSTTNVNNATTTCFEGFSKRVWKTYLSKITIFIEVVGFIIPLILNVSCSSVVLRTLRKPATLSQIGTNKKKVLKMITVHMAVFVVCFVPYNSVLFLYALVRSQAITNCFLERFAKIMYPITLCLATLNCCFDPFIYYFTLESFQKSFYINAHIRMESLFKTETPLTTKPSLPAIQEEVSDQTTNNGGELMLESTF

| Compound | IC50 [1] [µM] | inhibition [2] [%] | inhibition [3] [%] | IC50 [4] [µM] | Activity [5] [%] | Activity [6] [%] | further results |
| --- | --- | --- | --- | --- | --- | --- | --- |
| O=C(COc1cc(Cl)cc(Cl)c1)N1CCN(c2ccccc2[N+](=O)[O-])CC1 | 3 | 77.7 | 46.8 | 11.4 | 93.4 | 99 |  |
| O=C(COc1ccc(Cl)cc1Cl)N1CCN(c2cccc([N+](=O)[O-])c2)CC1 | 3.4 | 73.2 | 7.3 |  | 89.8 | 89.5 |  |
| O=C(COc1ccc(C(F)(F)F)cc1)N1CCN(c2ccccc2[N+](=O)[O-])CC1 | 4.7 | 72.6 | 44.7 | 11.3 |  |  |  |
| O=C(COc1ccc(Cl)cc1Cl)N1CCN(c2ccc([N+](=O)[O-])cc2)CC1 | 3.7 | 51.8 |  |  | 92.2 | 103 |  |
| O=C(O)c1cccc(N2CCN(C(=O)COc3cccc(Cl)c3)CC2)c1 | 2.6 | 80 | 37.1 |  | 96.4 | 84.3 |  |
| O=C(O)c1cccc(N2CCN(C(=O)COc3ccc(Cl)cc3)CC2)c1 | 3.7 | 79.8 | 56.6 | 6.2 | 93.4 | 89.2 |  |
| O=C(CCCOc1ccc(Cl)cc1Cl)N1CCN(c2ccc([N+](=O)[O-])cc2)CC1 | 4 | 65.5 | 27.7 |  | 92.2 | 86.3 |  |
| O=C(O)c1cccc(N2CCN(C(=O)COc3cc(Cl)cc(Cl)c3)CC2)c1 | 7.3 | 54.6 | 56.2 | 5.2 |  |  |  |

Stronger by IC50 [1], values ahead:

| IC50 [1] [µM] | inhibition [2] [%] | inhibition [3] [%] | IC50 [4] [µM] | Activity [5] [%] | Activity [6] [%] | Compound | further results |
| --- | --- | --- | --- | --- | --- | --- | --- |
| 2.2 | 59.8 | 23.4 |  | 91 | 90.2 | O=C(O)c1ccccc1N1CCN(C(=O)COc2cc(Cl)cc(Cl)c2)CC1 |  |
| 2.3 | 63 | 20.4 |  | 95.8 | 93.1 | O=C(COc1cc(Cl)cc(Cl)c1)N1CCN(c2ccc([N+](=O)[O-])cc2)CC1 |  |
| 0.67 | 84.3 | 52.1 | 8.9 | 89.8 | 102 | O=C(COc1cc(Cl)cc(Cl)c1)N1CCN(c2cccc([N+](=O)[O-])c2)CC1 | Activity [7]: inactive; Activity [8]: inactive; Activity [9]: inactive; Activity [10]: inactive; Activity [11]: inactive; inhibition [12]: inactive; inhibition [13]: inactive; inhibition [14]: inactive; inhibition [15]: inactive; inhibition [16]: inactive; Activity [17]: Active; Ratio IC50 [18]: 6 |
| 2.2 | 76 | 19.9 |  | 94 | 114 | O=C(COc1ccc(Cl)cc1)N1CCN(c2ccc([N+](=O)[O-])cc2)CC1 |  |
| 2.2 | 67.1 | 37.9 |  | 89.2 | 87.3 | O=C(O)c1cccc(N2CCN(C(=O)COc3cccc(C(F)(F)F)c3)CC2)c1 |  |
| 2.1 | 76.1 | 29.5 |  | 95.2 | 103 | O=C(O)c1cccc(N2CCN(C(=O)COc3ccc(Cl)cc3Cl)CC2)c1 |  |
| 1.8 | 89.1 | 43.7 |  | 97.6 | 90.5 | O=C(O)c1ccccc1N1CCN(C(=O)COc2ccc(C(F)(F)F)cc2)CC1 |  |
